Data taken from ChEMBL document CHEMBL1255273, “Subacute toxicity of colistin methanesulfonate in rats: comparison of various intravenous dosage regimens” (Antimicrob Agents Chemother, 2008).

Experiments:
Details in all cases: in vivo
Rattus norvegicus [1] = test: Nephrotoxicity in Sprague-Dawley rat assessed as occurrence of moderate cortical proximal convoluted tubule necrosis at 30 mg/kg, iv every 12 hrs for 7 days; type: toxicity, organism-based; parameters: dose 30 mg/kg, route intravenous
How it was run: (§1)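 Sprague-Dawley rats (6 to 8 weeks old) were dosed for 7 days via a jugular vein cannula at 20 mg/kg/8 h (n = 9) or 30 mg/kg/12 h (n = 11), with a saline placebo group (n = 8). Kidneys were examined histologically post mortem by a blinded histologist. Lesion severity was graded 1+ (mild), 2+ (moderate) or 3+ (severe), and the number of animals showing each lesion was counted.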

Rattus norvegicus [2] = test: Nephrotoxicity in Sprague-Dawley rat assessed as occurrence of mild interstitial nephritis at 30mg/kg, iv every 12 hrs for 7 days; type: toxicity, organism-based; how it was run: as §1
Rattus norvegicus [3] = test: Toxicity in Sprague-Dawley rat assessed as effect on water consumption at 30 mg/kg, iv every 12 hrs for 7 days; type: organism-based; parameters: dose 30 mg/kg, route intravenous
How it was run: (§2)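 Daily cage-side observations covered food and water intake, body weight, body surface temperature and general well-being. Sprague-Dawley rats (6 to 8 weeks old) were dosed via a jugular vein cannula for 7 days, with a saline placebo control. Groups were compared by analysis of variance.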

Rattus norvegicus [4] = test: Nephrotoxicity in Sprague-Dawley rat assessed as occurrence of mild nuclear pyknosis at 30 mg/kg, iv every 12 hrs for 7 days; type: toxicity, organism-based; parameters: dose 30 mg/kg, route intravenous; how it was run: as §1
Rattus norvegicus [5] = test: Toxicity in Sprague-Dawley rat assessed as effect on food uptake at 30 mg/kg, iv every 12 hrs for 7 days; type: organism-based; parameters: dose 30 mg/kg, route intravenous; how it was run: as §2
Rattus norvegicus [6] = test: Nephrotoxicity in Sprague-Dawley rat assessed as occurrence of mild protein/cellular casts in proximal tubule at 20 mg/kg, iv every 8 hrs for 7 days; type: toxicity, organism-based; parameters: dose 20 mg/kg, route intravenous; how it was run: as §1
Rattus norvegicus [7] = test: Neurotoxicity in Sprague-Dawley rat assessed as decreased locomotor activity at 30 mg/kg, iv every 12 hrs for 6 days relative to control; type: toxicity, organism-based; parameters: dose 30 mg/kg, route intravenous
How it was run: (§3)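 Locomotor activity was recorded daily with a photobeam activity meter as part of a functional screening battery. Sprague-Dawley rats (6 to 8 weeks old) received 30 mg/kg/12 h via a jugular vein cannula for 7 days (n = 11), compared with saline placebo (n = 8). The treatment day was reported for each comparison.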

Rattus norvegicus [8] = test: Nephrotoxicity in Sprague-Dawley rat assessed as occurrence of severe protein/cellular casts in proximal tubule at 30 mg/kg, iv every 12 hrs for 7 days; type: toxicity, organism-based; parameters: dose 30 mg/kg, route intravenous; how it was run: as §1
Rattus norvegicus [9] = test: Nephrotoxicity in Sprague-Dawley rat assessed as occurrence of severe cortical proximal convoluted tubule necrosis at 150 mg/kg, iv every 12 hrs for 7 days; type: toxicity, organism-based; parameters: dose 150 mg/kg, route intravenous
Rattus norvegicus [10] = test: Neurotoxicity in Sprague-Dawley rat assessed as effect on motor control at 20 mg/kg, iv every 8 hrs for 7 days; type: toxicity, organism-based; parameters: dose 20 mg/kg, route intravenous
How it was run: (§4)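 Motor control was tested daily by requiring each rat to walk for 5 min on a rotarod treadmill. Sprague-Dawley rats (6 to 8 weeks old) were dosed via a jugular vein cannula for 7 days, with a saline placebo control.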

Rattus norvegicus [11] = test: Toxicity in Sprague-Dawley rat assessed as effect on food uptake at 20 mg/kg, iv every 8 hrs for 7 days; type: organism-based; parameters: dose 20 mg/kg, route intravenous; how it was run: as §2
Rattus norvegicus [12] = test: Nephrotoxicity in Sprague-Dawley rat assessed as occurrence of severe intracellular mineralization at 150 mg/kg, iv every 12 hrs for 7 days; type: toxicity, organism-based; parameters: dose 150 mg/kg, route intravenous
Rattus norvegicus [13] = test: Nephrotoxicity in Sprague-Dawley rat assessed as occurrence of moderate protein/cellular casts in proximal tubule at 30 mg/kg, iv every 12 hrs for 7 days; type: toxicity, organism-based; parameters: dose 30 mg/kg, route intravenous; how it was run: as §1
Rattus norvegicus [14] = test: Nephrotoxicity in Sprague-Dawley rat assessed as occurrence of mild cortical proximal convoluted tubule necrosis at 30 mg/kg, iv every 12 hrs for 7 days; type: toxicity, organism-based; parameters: dose 30 mg/kg, route intravenous; how it was run: as §1
Rattus norvegicus [15] = test: Neurotoxicity in Sprague-Dawley rat assessed as effect on forelimb grip strength at 20 mg/kg, iv every 8 hrs for 7 days; type: toxicity, organism-based; parameters: dose 20 mg/kg, route intravenous
How it was run: (§5)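 Forelimb grip strength was tested daily using a horizontal retort stand. Each rat had to hang from the horizontal beam holding its own body weight to pass. Rats (Sprague-Dawley, 6 to 8 weeks old) were dosed via a jugular vein cannula for 7 days, with a saline placebo control.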

Rattus norvegicus [16] = test: Neurotoxicity in Sprague-Dawley rat assessed as decreased locomotor activity at 30 mg/kg, iv every 12 hrs for 2 days relative to control; type: toxicity, organism-based; parameters: dose 30 mg/kg, route intravenous; how it was run: as §3
Rattus norvegicus [17] = test: Nephrotoxicity in Sprague-Dawley rat assessed as occurrence of severe nuclear pyknosis at 150 mg/kg, iv every 12 hrs for 7 days; type: toxicity, organism-based; parameters: dose 150 mg/kg, route intravenous
Rattus norvegicus [18] = test: Toxicity in Sprague-Dawley rat assessed as effect on body surface temperature at 30 mg/kg, iv every 12 hrs for 7 days; type: organism-based; parameters: dose 30 mg/kg, route intravenous; how it was run: as §2
Rattus norvegicus [19] = test: Toxicity in Sprague-Dawley rat assessed as effect on water consumption at 20 mg/kg, iv every 8 hrs for 7 days; type: organism-based; parameters: dose 20 mg/kg, route intravenous; how it was run: as §2
Rattus norvegicus [20] = test: Neurotoxicity in Sprague-Dawley rat assessed as effect on forelimb grip strength at 30 mg/kg, iv every 12 hrs for 7 days; type: toxicity, organism-based; parameters: dose 30 mg/kg, route intravenous; how it was run: as §5
Rattus norvegicus [21] = test: Neurotoxicity in Sprague-Dawley rat assessed as effect on motor control at 30 mg/kg, iv every 12 hrs for 7 days; type: toxicity, organism-based; parameters: dose 30 mg/kg, route intravenous; how it was run: as §4
Rattus norvegicus [22] = test: Nephrotoxicity in Sprague-Dawley rat assessed as occurrence of severe pallor of outer stripe of proximal tubule at 30 mg/kg, iv every 12 hrs for 7 days; type: toxicity, organism-based; parameters: dose 30 mg/kg, route intravenous; how it was run: as §1
Rattus norvegicus [23] = test: Nephrotoxicity in Sprague-Dawley rat assessed as occurrence of mild protein/cellular casts in proximal tubule at 30 mg/kg, iv every 12 hrs for 7 days; type: toxicity, organism-based; parameters: dose 30 mg/kg, route intravenous; how it was run: as §1
Rattus norvegicus [24] = test: Toxicity in Sprague-Dawley rat assessed as effect on body surface temperature at 20 mg/kg, iv every 8 hrs for 7 days; type: organism-based; parameters: dose 20 mg/kg, route intravenous; how it was run: as §2
Rattus norvegicus [25] = test: Nephrotoxicity in Sprague-Dawley rat assessed as occurrence of severe protein/cellular casts in proximal tubule at 150 mg/kg, iv every 12 hrs for 7 days; type: toxicity, organism-based; parameters: dose 150 mg/kg, route intravenous

Measured: Activity

COLISTIMETHATE SODIUM
Non-toxic: Rattus norvegicus [3] | Rattus norvegicus [5] | Rattus norvegicus [10] | Rattus norvegicus [11] | Rattus norvegicus [15] | Rattus norvegicus [18] | Rattus norvegicus [19] | Rattus norvegicus [20] | Rattus norvegicus [21] | Rattus norvegicus [24]
Toxic: all other assays above
